Results as given in publication PMC10975593 (ACS Omega, 2024).
pIC50: −log10 of the molar value. Like-named read-outs stand apart in the source and are kept apart here.

Experiments:
UO-31 = assay: NCI 60-cell line screen; format: cell-based, human; conditions: for GI50 / pIC50 / CC50: Homo sapiens; for GI50 / pIC50: UO-31; for CC50: UO-31, read-out: LC50; for TGI: UO-31, renal cancer
How it was run: (§1)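 Test compounds were submitted to the National Cancer Institute and run under NCI's standard 60-cell-line protocols. Read-outs were taken from percent-growth versus log-concentration curves.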

ACHN = assay: NCI 60-cell line screen; format: cell-based, human; conditions: for GI50 / pIC50 / CC50: Homo sapiens; for CC50: read-out: LC50; for TGI: renal cancer
UACC-257 = assay: NCI 60-cell line screen; format: cell-based, human; conditions: for GI50 / pIC50 / CC50: Homo sapiens; for GI50 / pIC50: UACC-257; for CC50: UACC-257, read-out: LC50; for TGI: UACC-257, melanoma
How it was run: as §1

HL-60(TB) = conditions: leukemia
NCI-H460 = assay: NCI 60-cell line screen; format: cell-based, human; conditions: for GI50 / pIC50 / CC50: Homo sapiens; for GI50 / pIC50: NCI-H460; for CC50: NCI-H460, read-out: LC50; for TGI: NCI-H460, non-small cell lung cancer
NCI-H226 = assay: NCI 60-cell line screen; format: cell-based, human; conditions: for GI50 / pIC50 / CC50: Homo sapiens; for GI50 / pIC50: NCI-H226; for CC50: NCI-H226, read-out: LC50; for TGI: NCI-H226, non-small cell lung cancer
SK-MEL-28 = assay: NCI 60-cell line screen; format: cell-based, human; conditions: for GI50 / pIC50 / CC50: Homo sapiens; for GI50 / pIC50: SK-MEL-28; for CC50: SK-MEL-28, read-out: LC50; for TGI: SK-MEL-28, melanoma
How it was run: as §1

M14 = assay: NCI 60-cell line screen; format: cell-based, human; conditions: for GI50 / pIC50 / CC50: Homo sapiens; for GI50 / pIC50: M14; for CC50: M14, read-out: LC50; for TGI: M14, melanoma
OVCAR-5 = assay: NCI 60-cell line screen; format: cell-based, human; conditions: for GI50 / pIC50 / CC50: Homo sapiens; for GI50 / pIC50: OVCAR-5; for CC50: OVCAR-5, read-out: LC50; for TGI: OVCAR-5, ovarian cancer
How it was run: as §1

EKVX = assay: NCI 60-cell line screen; format: cell-based, human; conditions: for GI50 / pIC50 / CC50: Homo sapiens; for CC50: read-out: LC50; for TGI: non-small cell lung cancer
BT-549 = assay: NCI 60-cell line screen; format: cell-based, human; conditions: for TGI: BT-549, breast cancer; for GI50 / pIC50 / CC50: Homo sapiens; for GI50 / pIC50: BT-549; for CC50: BT-549, read-out: LC50
[1] = tested on: MCF-7 and A549 cancer cell lines; assay: MTT assay, range over both cell lines; format: cell-based; conditions: read-out: IC50 values, range
How it was run: (§2)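 A549 in DMEM and MCF-7 in RPMI, each with 10% heat-inactivated FBS, 1% penicillin/streptomycin and 2 mmol/L glutamine at 37 °C, 5% CO2. Seeded at 2000 (A549) or 10,000 (MCF-7) cells/well and attached 24 h. Then 72 h with test compound at varying concentrations. MTT (5 mg/mL stock) added for 4 h at 37 °C, formazan dissolved in DMSO, absorbance read at 450/540 nm. Triplicates in three separate experiments.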

HCT-116 = assay: NCI 60-cell line screen; format: cell-based, human; conditions: for TGI: HCT-116, colon cancer; for GI50 / pIC50 / CC50: Homo sapiens; for GI50 / pIC50: HCT-116; for CC50: HCT-116, read-out: LC50
MOLT-4 = assay: NCI 60-cell line screen; format: cell-based, human; conditions: for GI50 / pIC50 / CC50: Homo sapiens; for GI50 / pIC50: MOLT-4; for CC50: MOLT-4, read-out: LC50; for TGI: MOLT-4, leukemia
U251 = assay: NCI 60-cell line screen; format: cell-based, human; conditions: for GI50 / pIC50 / CC50: Homo sapiens; for GI50 / pIC50: U-251; for CC50: U-251, read-out: LC50; for TGI: U251, CNS cancer
How it was run: as §1

LOX IMVI = assay: NCI 60-cell line screen; format: cell-based, human; conditions: for GI50 / pIC50 / CC50: Homo sapiens; for CC50: read-out: LC50; for TGI: melanoma
CDK1/cyclin B = CDK1/cyclin B (Homo sapiens, UniProt P06493); assay: Kinase selectivity for OMS14; format: biochemical
[2] = molecular target: PIK3CA E542 K/PIK3R1 (p110 α E542 K/p85 α) (Homo sapiens, UniProt P42336, E542K); assay: Kinase selectivity for OMS14; format: biochemical
MCF-7 cancer cell line = assay: MTT assay; format: cell-based; conditions: Homo sapiens, MCF7, 72 h
How it was run: as §2

PKN2 (PRK2) = PKN2 (PRK2) (Homo sapiens, UniProt Q16513); assay: Kinase selectivity for OMS14; format: biochemical
[3] = molecular target: PIK3CD/PIK3R1 (p110 δ/p85 α) (Homo sapiens, UniProt O00329); assay: Kinase selectivity for OMS14; format: biochemical
AKT3 (PKB γ) = AKT3 (PKB γ) (Homo sapiens, UniProt Q9Y243); assay: Kinase selectivity for OMS14; format: biochemical
[4] = read-out: % of inhibition (mean)
[5] = read-out: % of inhibition, point 1
[6] = read-out: % of inhibition, point 2

PIK3CD/PIK3R1 (p110 δ/p85 α), sequence (O00329 whole entry): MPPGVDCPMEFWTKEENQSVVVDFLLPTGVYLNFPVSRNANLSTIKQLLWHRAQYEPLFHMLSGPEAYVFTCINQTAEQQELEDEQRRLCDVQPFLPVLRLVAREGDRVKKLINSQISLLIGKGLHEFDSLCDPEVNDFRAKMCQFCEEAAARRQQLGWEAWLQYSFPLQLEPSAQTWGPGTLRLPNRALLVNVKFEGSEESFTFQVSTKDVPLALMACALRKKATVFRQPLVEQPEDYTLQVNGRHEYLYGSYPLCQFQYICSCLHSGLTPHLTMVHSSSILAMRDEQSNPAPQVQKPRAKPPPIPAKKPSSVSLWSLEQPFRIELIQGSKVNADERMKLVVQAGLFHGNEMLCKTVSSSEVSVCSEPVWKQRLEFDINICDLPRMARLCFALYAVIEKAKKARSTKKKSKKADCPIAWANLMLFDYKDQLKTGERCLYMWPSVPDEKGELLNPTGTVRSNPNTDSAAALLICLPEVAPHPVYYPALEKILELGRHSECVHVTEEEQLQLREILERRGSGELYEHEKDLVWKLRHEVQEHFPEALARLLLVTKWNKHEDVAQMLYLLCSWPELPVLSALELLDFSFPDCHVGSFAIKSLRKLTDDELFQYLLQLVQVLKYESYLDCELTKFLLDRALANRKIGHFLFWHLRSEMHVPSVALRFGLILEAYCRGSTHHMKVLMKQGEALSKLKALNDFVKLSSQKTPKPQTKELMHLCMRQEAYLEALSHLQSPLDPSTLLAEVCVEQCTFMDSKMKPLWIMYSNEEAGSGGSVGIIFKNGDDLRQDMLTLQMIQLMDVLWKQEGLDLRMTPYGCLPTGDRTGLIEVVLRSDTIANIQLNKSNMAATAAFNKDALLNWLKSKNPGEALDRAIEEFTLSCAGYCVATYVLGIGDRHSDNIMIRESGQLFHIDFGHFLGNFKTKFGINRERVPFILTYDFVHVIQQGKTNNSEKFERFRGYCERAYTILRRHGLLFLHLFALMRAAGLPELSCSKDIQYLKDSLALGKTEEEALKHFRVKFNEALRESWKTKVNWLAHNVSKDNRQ
PIK3CD/PIK3R1 (p110 δ/p85 α), sequence (P27986 whole entry partner): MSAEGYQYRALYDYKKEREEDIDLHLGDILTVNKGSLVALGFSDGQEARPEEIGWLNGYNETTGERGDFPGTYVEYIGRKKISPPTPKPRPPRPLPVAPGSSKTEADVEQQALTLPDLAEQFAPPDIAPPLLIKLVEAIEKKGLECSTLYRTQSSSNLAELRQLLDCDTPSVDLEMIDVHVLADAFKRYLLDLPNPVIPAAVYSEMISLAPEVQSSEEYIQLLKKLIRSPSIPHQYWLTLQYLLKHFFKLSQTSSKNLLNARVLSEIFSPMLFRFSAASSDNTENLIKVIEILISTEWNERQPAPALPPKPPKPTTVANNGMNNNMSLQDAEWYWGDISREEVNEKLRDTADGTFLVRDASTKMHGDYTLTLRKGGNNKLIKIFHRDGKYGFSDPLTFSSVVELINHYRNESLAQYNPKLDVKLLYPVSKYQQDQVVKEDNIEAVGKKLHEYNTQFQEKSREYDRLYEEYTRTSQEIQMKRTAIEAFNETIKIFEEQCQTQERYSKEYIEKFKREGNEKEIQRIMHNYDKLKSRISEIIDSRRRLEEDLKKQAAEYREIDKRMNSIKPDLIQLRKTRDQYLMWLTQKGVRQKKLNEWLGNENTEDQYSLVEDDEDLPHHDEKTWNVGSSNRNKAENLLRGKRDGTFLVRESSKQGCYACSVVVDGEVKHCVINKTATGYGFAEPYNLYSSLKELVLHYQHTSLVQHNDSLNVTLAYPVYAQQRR
AKT3 (PKB γ), sequence (Q9Y243 whole entry): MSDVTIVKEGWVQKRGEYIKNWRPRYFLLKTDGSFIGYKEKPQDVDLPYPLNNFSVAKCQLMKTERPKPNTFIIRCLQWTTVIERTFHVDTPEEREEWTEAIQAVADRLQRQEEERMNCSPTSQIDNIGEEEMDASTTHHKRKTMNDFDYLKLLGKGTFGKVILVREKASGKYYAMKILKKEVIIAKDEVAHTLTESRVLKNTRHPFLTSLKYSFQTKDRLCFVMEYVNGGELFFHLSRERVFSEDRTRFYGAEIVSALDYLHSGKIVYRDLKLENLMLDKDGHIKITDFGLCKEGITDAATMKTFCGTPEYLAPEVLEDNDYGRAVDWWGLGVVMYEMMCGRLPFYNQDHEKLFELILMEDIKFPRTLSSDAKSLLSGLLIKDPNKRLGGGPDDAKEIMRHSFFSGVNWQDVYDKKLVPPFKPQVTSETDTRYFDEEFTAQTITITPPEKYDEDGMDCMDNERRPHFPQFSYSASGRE
PIK3CA E542 K/PIK3R1 (p110 α E542 K/p85 α), sequence (P42336 whole entry E542K): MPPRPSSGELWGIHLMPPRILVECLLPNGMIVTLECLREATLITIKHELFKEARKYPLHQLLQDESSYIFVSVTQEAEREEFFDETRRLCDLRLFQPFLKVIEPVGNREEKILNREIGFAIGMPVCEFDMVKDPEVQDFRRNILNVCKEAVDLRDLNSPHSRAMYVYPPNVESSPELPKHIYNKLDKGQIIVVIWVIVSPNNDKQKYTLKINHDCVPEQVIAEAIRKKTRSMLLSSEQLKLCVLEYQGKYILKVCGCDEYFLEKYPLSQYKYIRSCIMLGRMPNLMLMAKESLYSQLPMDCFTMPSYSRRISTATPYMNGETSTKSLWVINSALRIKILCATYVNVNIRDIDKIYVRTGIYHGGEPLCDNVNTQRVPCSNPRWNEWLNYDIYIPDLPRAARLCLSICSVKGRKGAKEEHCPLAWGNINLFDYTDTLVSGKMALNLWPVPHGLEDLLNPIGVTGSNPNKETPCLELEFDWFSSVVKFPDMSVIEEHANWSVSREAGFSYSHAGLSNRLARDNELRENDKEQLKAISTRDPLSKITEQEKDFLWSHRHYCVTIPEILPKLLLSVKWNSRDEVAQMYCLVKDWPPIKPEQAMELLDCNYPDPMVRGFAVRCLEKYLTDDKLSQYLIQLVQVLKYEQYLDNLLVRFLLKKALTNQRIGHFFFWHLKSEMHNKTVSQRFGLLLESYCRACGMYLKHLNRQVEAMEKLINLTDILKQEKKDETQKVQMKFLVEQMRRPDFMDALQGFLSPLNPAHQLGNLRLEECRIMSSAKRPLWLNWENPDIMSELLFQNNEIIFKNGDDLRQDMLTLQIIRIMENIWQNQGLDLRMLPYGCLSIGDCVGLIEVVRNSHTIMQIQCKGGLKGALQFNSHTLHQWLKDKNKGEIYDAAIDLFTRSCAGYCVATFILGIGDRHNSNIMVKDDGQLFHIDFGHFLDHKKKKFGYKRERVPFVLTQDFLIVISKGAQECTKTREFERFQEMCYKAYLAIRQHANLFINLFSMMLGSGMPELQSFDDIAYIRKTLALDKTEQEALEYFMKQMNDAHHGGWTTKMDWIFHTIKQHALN
PIK3CA E542 K/PIK3R1 (p110 α E542 K/p85 α), sequence (P27986 whole entry partner): as the sequence (P27986 whole entry partner) above
CDK1/cyclin B, sequence (P06493 whole entry): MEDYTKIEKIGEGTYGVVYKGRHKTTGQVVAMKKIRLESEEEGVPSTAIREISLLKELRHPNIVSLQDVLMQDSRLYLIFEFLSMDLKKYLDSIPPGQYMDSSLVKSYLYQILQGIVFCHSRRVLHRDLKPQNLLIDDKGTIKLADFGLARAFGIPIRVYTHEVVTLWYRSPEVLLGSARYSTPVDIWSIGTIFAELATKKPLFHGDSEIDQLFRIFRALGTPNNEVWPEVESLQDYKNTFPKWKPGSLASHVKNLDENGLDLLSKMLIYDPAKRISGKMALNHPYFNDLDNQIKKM
CDK1/cyclin B, sequence (P14635 whole entry, further chain): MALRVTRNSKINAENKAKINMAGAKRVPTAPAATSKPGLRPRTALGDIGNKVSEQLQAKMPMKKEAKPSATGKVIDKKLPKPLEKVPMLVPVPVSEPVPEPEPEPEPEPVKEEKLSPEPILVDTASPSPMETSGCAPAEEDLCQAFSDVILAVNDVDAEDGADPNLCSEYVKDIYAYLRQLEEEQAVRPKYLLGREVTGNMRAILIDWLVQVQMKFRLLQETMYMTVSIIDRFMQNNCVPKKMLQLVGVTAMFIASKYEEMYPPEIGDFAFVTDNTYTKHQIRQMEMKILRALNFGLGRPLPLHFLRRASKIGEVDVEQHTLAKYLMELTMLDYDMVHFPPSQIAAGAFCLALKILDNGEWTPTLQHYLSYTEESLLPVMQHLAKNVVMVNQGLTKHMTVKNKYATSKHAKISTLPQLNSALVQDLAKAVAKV
PKN2 (PRK2), sequence (Q16513 whole entry): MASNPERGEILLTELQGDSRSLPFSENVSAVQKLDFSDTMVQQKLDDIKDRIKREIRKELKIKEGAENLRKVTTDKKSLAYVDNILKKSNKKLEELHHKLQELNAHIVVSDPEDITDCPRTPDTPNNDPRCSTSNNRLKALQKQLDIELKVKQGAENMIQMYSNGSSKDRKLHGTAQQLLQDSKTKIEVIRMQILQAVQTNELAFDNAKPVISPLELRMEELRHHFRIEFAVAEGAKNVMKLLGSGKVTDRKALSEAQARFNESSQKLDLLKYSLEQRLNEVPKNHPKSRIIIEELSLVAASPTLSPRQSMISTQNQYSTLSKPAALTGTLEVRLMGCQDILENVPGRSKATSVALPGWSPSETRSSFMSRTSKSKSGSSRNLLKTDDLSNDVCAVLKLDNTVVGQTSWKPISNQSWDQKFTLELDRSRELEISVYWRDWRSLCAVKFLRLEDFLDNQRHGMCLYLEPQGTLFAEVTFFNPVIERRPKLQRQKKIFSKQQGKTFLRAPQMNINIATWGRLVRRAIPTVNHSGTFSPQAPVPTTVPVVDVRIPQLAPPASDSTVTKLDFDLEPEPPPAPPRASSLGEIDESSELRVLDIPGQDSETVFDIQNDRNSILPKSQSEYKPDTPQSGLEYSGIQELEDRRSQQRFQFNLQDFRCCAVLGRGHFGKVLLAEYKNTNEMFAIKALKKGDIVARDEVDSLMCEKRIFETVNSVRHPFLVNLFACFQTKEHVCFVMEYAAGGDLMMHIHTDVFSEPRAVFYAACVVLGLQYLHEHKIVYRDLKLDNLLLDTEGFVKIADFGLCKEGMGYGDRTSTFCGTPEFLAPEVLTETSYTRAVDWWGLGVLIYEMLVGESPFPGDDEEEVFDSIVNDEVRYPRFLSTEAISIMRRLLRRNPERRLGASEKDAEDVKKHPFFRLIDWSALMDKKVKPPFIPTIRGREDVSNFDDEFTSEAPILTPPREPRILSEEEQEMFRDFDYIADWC

O=C(CNc1ccc([N+](=O)[O-])cc1)Nc1nc2ccccc2s1 [OMS5, N-(1,3-benzothiazol-2-yl)-2-(4-nitroanilino)acetamide]
GI50 (UO-31): 0.5 µM | pIC50 (UO-31): 5.89 | CC50 (UO-31): 26.9 µM | TGI (UO-31): 3.8 µM | GI50 (ACHN): 0.4 µM | pIC50 (ACHN): 6.10 | CC50 (ACHN): 33.1 µM | TGI (ACHN): 8.5 µM | GI50 (UACC-257): 1.3 µM | pIC50 (UACC-257): 5.60 | CC50 (UACC-257): 6.3 µM | TGI (UACC-257): 2.8 µM | TGI (HL-60(TB)): 14 µM | GI50 (NCI-H460): 0.4 µM | pIC50 (NCI-H460): 6.30 | CC50 (NCI-H460): 39.8 µM | TGI (NCI-H460): 3.3 µM | GI50 (NCI-H226): 0.6 µM | pIC50 (NCI-H226): 5.52 | CC50 (NCI-H226): > 100 µM | TGI (NCI-H226): 4.9 µM | GI50 (SK-MEL-28): 1.6 µM | pIC50 (SK-MEL-28): 5.52 | CC50 (SK-MEL-28): 6.9 µM | TGI (SK-MEL-28): 3.3 µM | GI50 (M14): 0.9 µM | pIC50 (M14): 5.85 | CC50 (M14): 6.5 µM | TGI (M14): 2.5 µM | GI50 (OVCAR-5): 1 µM | pIC50 (OVCAR-5): 5.60 | CC50 (OVCAR-5): 46.8 µM | TGI (OVCAR-5): 5.4 µM | GI50 (EKVX): 1.1 µM | pIC50 (EKVX): 5.60 | CC50 (EKVX): 26.9 µM | TGI (EKVX): 4.2 µM | TGI (BT-549): 6.5 µM | GI50 (BT-549): 2 µM | pIC50 (BT-549): 5.27 | CC50 (BT-549): 27.5 µM | pIC50 [1]: 4.21 to 4.66 | TGI (HCT-116): 11 µM | GI50 (HCT-116): 0.4 µM | pIC50 (HCT-116): 6.40 | CC50 (HCT-116): 45.7 µM | GI50 (MOLT-4): 0.4 µM | pIC50 (MOLT-4): 6.22 | CC50 (MOLT-4): > 100 µM | TGI (MOLT-4): 12 µM | GI50 (U251): 0.9 µM | pIC50 (U251): 5.77 | CC50 (U251): 41.7 µM | TGI (U251): 12 µM | GI50 (LOX IMVI): 0.6 µM | pIC50 (LOX IMVI): 6.00 | CC50 (LOX IMVI): 8.7 µM | TGI (LOX IMVI): 2.6 µM

O=C(CN1CCN(CC(=O)Nc2nc3ccccc3s2)CC1)Nc1ccc([N+](=O)[O-])cc1 [OMS14, N-(benzo[d]thiazol-2-yl)-2-(4-(2-((4-nitrophenyl)amino)-2-oxoethyl)piperazin-1-yl)acetamide]
inhibition at 100 µM (CDK1/cyclin B; [4]): 24% | inhibition at 100 µM (CDK1/cyclin B; [5]): 23% | inhibition at 100 µM (CDK1/cyclin B; [6]): 25% | GI50 (UO-31): 1.3 µM | pIC50 (UO-31): 5.60 | CC50 (UO-31): 8.5 µM | TGI (UO-31): 3.3 µM | inhibition at 100 µM [2, 4]: 34% | inhibition at 100 µM [2, 5]: 33% | inhibition at 100 µM [2, 6]: 36% | GI50 (ACHN): 1.1 µM | pIC50 (ACHN): 5.68 | CC50 (ACHN): 22.9 µM | TGI (ACHN): 4.4 µM | pIC50 (MCF-7 cancer cell line): 4.66 | inhibition at 100 µM (PKN2 (PRK2); [4]): 10% | inhibition at 100 µM (PKN2 (PRK2); [5]): 11% | inhibition at 100 µM (PKN2 (PRK2); [6]): 8% | inhibition at 100 µM [3, 4]: 65% | inhibition at 100 µM [3, 5]: 66% | inhibition at 100 µM [3, 6]: 64% | GI50 (UACC-257): 2.1 µM | pIC50 (UACC-257): 5.38 | CC50 (UACC-257): 11.7 µM | TGI (UACC-257): 4.7 µM | TGI (HL-60(TB)): 7.6 µM | GI50 (NCI-H460): 1.3 µM | pIC50 (NCI-H460): 5.74 | CC50 (NCI-H460): 21.9 µM | TGI (NCI-H460): 4.1 µM | GI50 (NCI-H226): 1.4 µM | pIC50 (NCI-H226): 5.46 | CC50 (NCI-H226): > 100 µM | TGI (NCI-H226): 4.2 µM | GI50 (SK-MEL-28): 2.1 µM | pIC50 (SK-MEL-28): 5.40 | CC50 (SK-MEL-28): 23.4 µM | TGI (SK-MEL-28): 6.2 µM | GI50 (M14): 1.7 µM | pIC50 (M14): 5.52 | CC50 (M14): 8.3 µM | TGI (M14): 3.8 µM | inhibition at 100 µM (AKT3 (PKB γ); [4]): 28% | inhibition at 100 µM (AKT3 (PKB γ); [5]): 27% | inhibition at 100 µM (AKT3 (PKB γ); [6]): 29% | GI50 (OVCAR-5): 1.5 µM | pIC50 (OVCAR-5): 5.49 | CC50 (OVCAR-5): 57.5 µM | TGI (OVCAR-5): 4.8 µM | GI50 (EKVX): 2 µM | pIC50 (EKVX): 5.42 | CC50 (EKVX): 27.5 µM | TGI (EKVX): 4.9 µM | TGI (BT-549): 9.8 µM | GI50 (BT-549): 3 µM | pIC50 (BT-549): 5.11 | CC50 (BT-549): 36.3 µM | pIC50 [1]: 4.21 to 4.66 | TGI (HCT-116): 10.5 µM | GI50 (HCT-116): 0.7 µM | pIC50 (HCT-116): 6.10 | CC50 (HCT-116): 52.5 µM | GI50 (MOLT-4): 1.1 µM | pIC50 (MOLT-4): 5.60 | CC50 (MOLT-4): > 100 µM | TGI (MOLT-4): 9.5 µM | GI50 (U251): 2.6 µM | pIC50 (U251): 5.46 | CC50 (U251): 50.1 µM | TGI (U251): 11.0 µM | GI50 (LOX IMVI): 1.6 µM | pIC50 (LOX IMVI): 5.55 | CC50 (LOX IMVI): 6.2 µM | TGI (LOX IMVI): 3.2 µM
